Results on three compounds are retold here after ChEMBL document CHEMBL2424527, “Doxorubicin-antioxidant co-drugs” (Bioorg Med Chem Lett, 2013).

The source made the active and inactive calls. The rule behind the calls is not given here.

Data set [1] deals with MCF7. As to the kind of experiment: Antioxidant activity in human MCF7 cells assessed as intracellular malonyldialdehyde level at 5 umol/L after 24 hrs by spectrofluorimetry. Format: functional, cell-based.
Data set [2] concerns MDA-MB-231. The experiment in a line: Antioxidant activity in human MDA-MB-231 cells assessed as intracellular ROS level at 5 umol/L after 24 hrs by DCFDA-AM staining-based spectrofluorimetry. It is filed as functional, cell-based. The procedure, abridged:
(§1)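 Cells rinsed in PBS, loaded with 10 μmol/L DCFDA-AM for 10 min at 37°C, washed, resuspended in PBS. DCFH fluorescence read at ex 490/em 530 nm, cell-free blank subtracted, converted to nmol/mg cell protein by titration curve. Means ± SD; ANOVA with Tukey's test.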

For data set [3], the system named is MCF7. The experiment in a line: Cytotoxicity against human MCF7 cells assessed as LDH release at 5 umol/L after 24 hrs. It is filed as functional, cell-based. The procedure, abridged: (§2)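 Cells exposed 24 h to 5 μmol/L compound. Medium centrifuged 12,000 × g, 15 min; cells sonicated in 82.3 mmol/L triethanolamine phosphate-HCl pH 7.6. LDH read at 340 nm over 6 min in medium and lysate, in duplicate. Extracellular activity given as % of total; means ± SD, n = 4.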

The subject of data set [4] is H9c2. As to the kind of experiment: Antioxidant activity in rat H9c2 cells assessed as intracellular malonyldialdehyde level at 5 umol/L after 24 hrs by spectrofluorimetry. Format: functional, cell-based.
For another data set, the species on record is Homo sapiens. As to the kind of experiment: Inhibition of human topoisomerase 2 using supercoiled pHOT1 as substrate at 1 to 50 umol/L by agarose gel electrophoresis. The procedure, abridged:
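Purified human topoisomerase II incubated with supercoiled pHOT1 plasmid and drug at 1, 5, 25, 50 μmol/L, using a commercial topoisomerase II drug screening kit. Etoposide at 5, 50, 100 μmol/L served as positive control.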

Data set [5] deals with MCF7. The experiment in a line: Cellular uptake in human MCF7 cells at 5 umol/L after 24 hrs by spectrofluorimetry. It is filed as ADME, cell-based. The note with it: mcf7, 24 h, 5 µM. The procedure, abridged: (§3)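 Cells exposed 24 h to 5 μmol/L drug. Doxorubicin in whole-cell lysates read fluorimetrically at ex 475/em 553 nm, cell-free blank subtracted. Converted to nmol/mg cell protein via calibration curve. Duplicate measurements; means ± SD, n = 3.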

Data set [6] has as its system MDA-MB-231. As to the kind of experiment: Drug efflux in human MDA-MB-231 cells at 1 to 100 umol/L incubated for 20 mins prior to compound wash out measured after 10 mins by spectrofluorimetry. Format: ADME, cell-based. The note with it: mda-mb-231, 20 min. The procedure, abridged:
(§4)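 Doxorubicin in whole-cell lysates measured fluorimetrically at ex 475/em 553 nm, blank subtracted, converted to nmol/mg cell protein by calibration curve. Kinetic values fitted to Michaelis-Menten equation to obtain Vmax and Km.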

The test system of data set [7] is MDA-MB-231. The experiment in a line: Cytotoxicity against human MDA-MB-231 cells assessed as LDH release at 5 umol/L after 24 hrs. Format: functional, cell-based. The procedure, abridged:
as §2

A short description of data set [8]: Cellular uptake in human MCF7 cell nucleus at 5 umol/L after 24 hrs by fluorimetric analysis. The note with it: mcf7, 24 h, 5 µM. Format: ADME, cell-based. In short, it runs like this: (§5)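 Cells incubated 24 h with 5 μmol/L drug. Doxorubicin measured fluorimetrically in nuclear or mitochondrial extracts, in duplicate. Means ± SD, n = 3.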
Data set [9] concerns MCF7. The experiment in a line: Drug efflux in human MCF7 cells at 1 to 100 umol/L incubated for 20 mins prior to compound wash out measured after 10 mins by spectrofluorimetry. It is filed as ADME, cell-based. The note with it: mcf7, 20 min. The procedure, abridged: as §4
Data set [10] concerns H9c2. The experiment in a line: Cellular uptake in rat H9c2 cells at 5 umol/L after 24 hrs by spectrofluorimetry. It is filed as ADME, cell-based. The note with it: h9c2, 24 h, 5 µM. The procedure, abridged: as §3
Data set [11] relates to MCF7. The experiment in a line: Antioxidant activity in human MCF7 cells assessed as intracellular ROS level at 5 umol/L after 24 hrs by DCFDA-AM staining-based spectrofluorimetry. Format: functional, cell-based. The procedure, abridged:
as §1

Data set [12] relates to H9c2. The experiment in a line: Cytotoxicity against rat H9c2 cells assessed as LDH release at 5 umol/L after 24 hrs. Format: cell-based. The note with it: h9c2, 24 h, 5 µM. In short, it runs like this: as §2
Background: LDH in the medium is a marker of cell lysis.

For data set [13], the system named is H9c2. The experiment in a line: Antioxidant activity in rat H9c2 cells assessed as intramitochondrial ROS level at 5 umol/L after 24 hrs by DCFDA-AM staining-based spectrofluorimetry. It is filed as functional, cell-based. The procedure, abridged: (§6)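 Mitochondria freshly isolated from cells grown 24 h with 5 μmol/L compound. DCFDA-AM loading and fluorescence read (ex 490/em 530 nm) as for whole cells, blank subtracted. Values expressed as nmol/mg mitochondrial protein. Measured in duplicate; means ± SD.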

Data set [14] is described as follows: Cellular uptake in human MDA-MB-231 cell nucleus at 5 umol/L after 24 hrs by fluorimetric analysis. As to conditions: mda-mb-231, 24 h, 5 µM. It is filed as ADME, cell-based. The procedure, abridged: as §5
The test system of data set [15] is MDA-MB-231. The experiment in a line: Cellular uptake in human MDA-MB-231 cells at 5 umol/L after 24 hrs by spectrofluorimetry. Format: ADME, cell-based. As to conditions: mda-mb-231, 24 h, 5 µM. The procedure, abridged: as §3
Data set [16] has as its system MDA-MB-231. The experiment in a line: Antioxidant activity in human MDA-MB-231 cells assessed as intramitochondrial ROS level at 5 umol/L after 24 hrs by DCFDA-AM staining-based spectrofluorimetry. Format: functional, cell-based. The procedure, abridged:
as §6

Data set [17] relates to MDA-MB-231. As to the kind of experiment: Antioxidant activity in human MDA-MB-231 cells assessed as intracellular malonyldialdehyde level at 5 umol/L after 24 hrs by spectrofluorimetry. It is filed as functional, cell-based.
Data set [18] deals with H9c2. As to the kind of experiment: Drug efflux in rat H9c2 cells at 1 to 100 umol/L incubated for 20 mins prior to compound wash out measured after 10 mins by spectrofluorimetry. It is filed as ADME, cell-based. As to conditions: h9c2, 20 min. In short, it runs like this:
as §4

Data set [19] has as its system H9c2. As to the kind of experiment: Antioxidant activity in rat H9c2 cells assessed as intracellular ROS level at 5 umol/L after 24 hrs by DCFDA-AM staining-based spectrofluorimetry. It is filed as functional, cell-based. In short, it runs like this:
as §1

Data set [20] deals with MCF7. As to the kind of experiment: Antioxidant activity in human MCF7 cells assessed as intramitochondrial ROS level at 5 umol/L after 24 hrs by DCFDA-AM staining-based spectrofluorimetry. Format: functional, cell-based. The procedure, abridged: as §6
Data set [21] in a line: Cellular uptake in human MCF7 cell mitochondria at 5 umol/L after 24 hrs by fluorimetric analysis. It is filed as ADME. The note with it: mcf7, 24 h, 5 µM. The procedure, abridged: as §5
A short description of data set [22]: Cellular uptake in human MDA-MB-231 cell mitochondria at 5 umol/L after 24 hrs by fluorimetric analysis. It is filed as ADME. As to conditions: mda-mb-231, 24 h, 5 µM. The procedure, abridged: as §5
Data set [23] is described as follows: Cellular uptake in rat H9c2 cell nucleus at 5 umol/L after 24 hrs by fluorimetric analysis. It is filed as ADME, cell-based. The note with it: h9c2, 24 h, 5 µM. In short, it runs like this: as §5
Data set [24] in a line: Cellular uptake in rat H9c2 cell mitochondria at 5 umol/L after 24 hrs by fluorimetric analysis. Format: ADME. As to conditions: h9c2, 24 h, 5 µM. The procedure, abridged:
as §5

One may read the Vmax as the top rate of the reaction or transport when substrate is in excess. For `COc1cccc2c1C(=O)c1c(O)c3c(c(O)c1C2=O)C[C@@](O)(C(=O)CO)C[C@@H]3O[C@H]1C[C@H](N)[C@H](O)[C@H](C)O1` [DOXORUBICIN], the outcome in the data set on MCF7 [1], with MCF7 [3], with H9c2 [4], with MDA-MB-231 [7], in the data set with MCF7 [11] and in the data set with H9c2 [13] was Active. In addition, the outcome in the data set on H9c2 [19] and with MCF7 [20] was Active. Besides, the outcome in the data set on MDA-MB-231 [2], in the data set on MDA-MB-231 [16] and in the data set with MDA-MB-231 [17] was inactive. Besides, in the data set listed under Homo sapiens, the inhibition entry is “Active”. Further, the Drug uptake entry in the data set with MCF7 [5] is recorded as “Active”; in data set [8], “Active”; in the data set on H9c2 [10], “Not Active”; in data set [14], “Active”; in the data set on MDA-MB-231 [15] it was “Active”. The Km in the data set on MDA-MB-231 [6] came to 1.35 nmol/mg; with MCF7 [9], 1.88 nmol/mg; with H9c2 [18] it was 1.96 nmol/mg. The maximal velocity (Vmax) in the data set on MDA-MB-231 [6] is 33.11 nmol/min/mg; in the data set on MCF7 [9], 18.9 nmol/min/mg; with H9c2 [18] it was 11.89 nmol/min/mg. Also, the Activity entry with H9c2 [12] is “Toxic”.

For the compound `COc1cc(/C=C/C(=O)OCC(=O)[C@]2(O)Cc3c(O)c4c(c(O)c3[C@@H](O[C@H]3C[C@H](N)[C@H](O)[C@H](C)O3)C2)C(=O)c2c(OC)cccc2C4=O)ccc1O.Cl`, the outcome in the data set with MCF7 [1], with MCF7 [3], with H9c2 [4], with MDA-MB-231 [7], in the data set on MCF7 [11] and with H9c2 [13] was Active. Besides, the outcome with H9c2 [19] and with MCF7 [20] was Active. Also, the outcome in the data set with MDA-MB-231 [2], in the data set on MDA-MB-231 [16] and in the data set on MDA-MB-231 [17] was inactive. The Drug uptake entry (in data set [21]; in data set [22]; in data set [23]; in the data set on MCF7 [5]; in data set [24]; in data set [8]) was “Active” each time. Further, the Drug uptake entry in the data set on H9c2 [10] is reported as “Not Active”; in data set [14], “Active”; in the data set on MDA-MB-231 [15] it was “Active”. Also, the inhibition entry in the data set filed under Homo sapiens was “Active”. The Km in the data set with MDA-MB-231 [6] is given as 1.25 nmol/mg; with MCF7 [9], 1.83 nmol/mg; with H9c2 [18] it was 2.01 nmol/mg. In addition, the Vmax with MDA-MB-231 [6] was found to be 16.53 nmol/min/mg; in the data set with MCF7 [9], 11.1 nmol/min/mg; in the data set on H9c2 [18], 11.7 nmol/min/mg. Besides, the Activity result with H9c2 [12] was “Toxic”.

`COc1cccc2c1C(=O)c1c(O)c3c(c(O)c1C2=O)C[C@@](O)(C(=O)COC(=O)/C=C/c1ccc(O)c(O)c1)C[C@@H]3O[C@H]1C[C@H](N)[C@H](O)[C@H](C)O1.Cl`: the result in the data set with MCF7 [3] was Active. The Drug uptake result in the data set on MCF7 [5], in the data set with H9c2 [10] and in the data set with MDA-MB-231 [15] was “Active” in each case. Besides, the result in the data set with MDA-MB-231 [7] was inactive. Moreover, in the data set on H9c2 [12], the Activity result was “Toxic”.
